Measurements from article PMC5088049 (Pharmacogenetics and genomics, 2016).
Substitutions are numbered along the chain they refer to.

What was measured:
Assay type in all cases: in vitro ADME
[1] = Kinetics of EXE reduction to 17β-DHE, pooled human liver cytosol
AKR1C1 [2] = target: T1, AKR1C1 (Homo sapiens, UniProt Q04828); experiment: Kinetics of EXE reduction to 17β-DHE, recombinant AKR1C1; details: wildtype AKR1C1
AKR1C2 = AKR1C2 (Homo sapiens, UniProt P52895); experiment: Kinetics of EXE reduction to 17β-DHE, recombinant AKR1C2; details: wildtype AKR1C2
Sequence of AKR1C2 (P52895 whole entry): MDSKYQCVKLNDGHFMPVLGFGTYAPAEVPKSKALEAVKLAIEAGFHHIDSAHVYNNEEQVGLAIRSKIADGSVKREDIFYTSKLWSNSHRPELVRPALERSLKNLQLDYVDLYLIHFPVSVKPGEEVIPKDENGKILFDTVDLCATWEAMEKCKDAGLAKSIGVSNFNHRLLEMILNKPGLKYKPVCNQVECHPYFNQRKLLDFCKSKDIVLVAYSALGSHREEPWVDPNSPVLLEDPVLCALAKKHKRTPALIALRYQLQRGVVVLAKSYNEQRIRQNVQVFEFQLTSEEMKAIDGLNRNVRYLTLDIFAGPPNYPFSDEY

AKR1C3 = AKR1C3 (Homo sapiens, UniProt P42330); experiment: Kinetics of EXE reduction to 17β-DHE, recombinant AKR1C3
Sequence of AKR1C3 (P42330 whole entry): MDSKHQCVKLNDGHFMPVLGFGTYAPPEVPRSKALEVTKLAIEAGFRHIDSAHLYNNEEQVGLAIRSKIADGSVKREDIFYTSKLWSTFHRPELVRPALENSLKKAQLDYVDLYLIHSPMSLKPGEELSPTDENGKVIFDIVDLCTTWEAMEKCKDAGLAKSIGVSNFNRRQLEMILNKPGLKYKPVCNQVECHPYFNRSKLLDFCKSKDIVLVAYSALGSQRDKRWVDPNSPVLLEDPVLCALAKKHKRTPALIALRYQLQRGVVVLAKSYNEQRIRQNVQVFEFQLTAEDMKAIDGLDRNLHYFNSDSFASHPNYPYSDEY

AKR1C3 His5Gln = AKR1C3 His5Gln (Homo sapiens, UniProt P42330, H5Q); experiment: Kinetics of EXE reduction to 17β-DHE, recombinant AKR1C3 His5Gln
Sequence of AKR1C3 His5Gln (P42330 whole entry H5Q): as the sequence (P42330 whole entry) above, with H5Q counted along it

AKR1C3 Glu77Gly = AKR1C3 Glu77Gly (Homo sapiens, UniProt P42330, E77G); experiment: Kinetics of EXE reduction to 17β-DHE, recombinant AKR1C3 Glu77Gly; details: for VMAX: normalized to enzyme purity
Sequence of AKR1C3 Glu77Gly (P42330 whole entry E77G): as the sequence (P42330 whole entry) above, with E77G counted along it

AKR1C3 Lys104Asn = AKR1C3 Lys104Asn (Homo sapiens, UniProt P42330, K104N); experiment: Kinetics of EXE reduction to 17β-DHE, recombinant AKR1C3 Lys104Asn
Sequence of AKR1C3 Lys104Asn (P42330 whole entry K104N): as the sequence (P42330 whole entry) above, with K104N counted along it

AKR1C3 Pro180Ser = AKR1C3 Pro180Ser (Homo sapiens, UniProt P42330, P180S); experiment: Kinetics of EXE reduction to 17β-DHE, recombinant AKR1C3 Pro180Ser
Sequence of AKR1C3 Pro180Ser (P42330 whole entry P180S): as the sequence (P42330 whole entry) above, with P180S counted along it

AKR1C3 Arg258Cys = AKR1C3 Arg258Cys (Homo sapiens, UniProt P42330, R258C); experiment: Kinetics of EXE reduction to 17β-DHE, recombinant AKR1C3 Arg258Cys
Sequence of AKR1C3 Arg258Cys (P42330 whole entry R258C): as the sequence (P42330 whole entry) above, with R258C counted along it

AKR1C4 [3] = target: T2, AKR1C4 (Homo sapiens, UniProt P17516); experiment: Kinetics of EXE reduction to 17β-DHE, recombinant AKR1C4; details: wildtype AKR1C4; for VMAX: normalized to enzyme purity
T2 sequence (P17516 1-323): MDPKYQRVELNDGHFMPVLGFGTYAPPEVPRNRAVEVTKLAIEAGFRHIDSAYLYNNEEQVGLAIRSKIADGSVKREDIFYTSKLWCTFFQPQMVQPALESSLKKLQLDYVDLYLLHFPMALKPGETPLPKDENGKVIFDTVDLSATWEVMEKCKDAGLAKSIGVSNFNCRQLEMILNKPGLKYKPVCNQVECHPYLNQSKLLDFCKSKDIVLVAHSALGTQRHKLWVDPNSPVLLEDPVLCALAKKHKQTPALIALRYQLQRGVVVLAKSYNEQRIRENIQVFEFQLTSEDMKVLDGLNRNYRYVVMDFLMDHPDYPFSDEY

AKR1C4 Leu311Val = target: T3, AKR1C4 Leu311Val (Homo sapiens, UniProt P17516, L311V); experiment: Kinetics of EXE reduction to 17β-DHE, recombinant AKR1C4 Leu311Val
T3 sequence (P17516 1-323 L311V): T2 sequence (P17516 1-323) with L311V

CBR1 = target: T4, CBR1 (Homo sapiens, UniProt P16152); experiment: Kinetics of EXE reduction to 17β-DHE, recombinant CBR1; details: for CLINT: VMAX/KM
T4 sequence (P16152 1-277): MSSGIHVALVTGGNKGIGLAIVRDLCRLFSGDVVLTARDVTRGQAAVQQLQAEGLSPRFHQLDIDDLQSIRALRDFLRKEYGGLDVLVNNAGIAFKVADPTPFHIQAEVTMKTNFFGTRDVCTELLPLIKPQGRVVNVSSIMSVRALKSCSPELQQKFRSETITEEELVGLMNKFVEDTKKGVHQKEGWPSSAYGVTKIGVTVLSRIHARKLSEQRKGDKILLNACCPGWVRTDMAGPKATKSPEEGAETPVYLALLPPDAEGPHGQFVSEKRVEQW

AKR1C4 [4] = target: T2, AKR1C4; experiment: Metabolite identification, overnight incubation with recombinant AKR1C4; details: 200 µM EXE, 18-h incubation, 1.5 µg recombinant AKR1C4
In short: (§1)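 Wildtype enzyme was His-tagged, expressed in E. coli BL21 (IPTG induction), Ni-NTA purified and dialysed against PBS. It was stopped with ice-cold acetonitrile and centrifuged. UPLC/ESI+ full scan (m/z 100–450) was followed by targeted MS/MS transitions. Retention times were matched to synthetic 17α/17β-dihydro standards.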

AKR1C1 [5] = target: T1, AKR1C1; experiment: Metabolite identification, overnight incubation with recombinant AKR1C1; details: 200 µM EXE, 18-h incubation, 1.5 µg recombinant AKR1C1
In short: as §1

T1 sequence (Q04828 whole entry): as the sequence (P52895 whole entry) above, with V38T, H47R, V54L, S87C, M151V, H170R, L172Q counted along it

- Km at 90 min ([1]; human, pooled human liver cytosol, pH 7.4): 55.7 ± 1.9 µM
- CLINT (AKR1C1 [2]; VMAX/KM): 0.002 µL/min/mg
- VMAX (AKR1C1 [2]; normalized to enzyme purity): 71.1 ± 1.5 picomoles·min^−1·mg^−1
- CLINT (AKR1C2; VMAX/KM): 0.0051 µL/min/mg
- VMAX (AKR1C2; normalized to enzyme purity): 84.2 ± 15.6 picomoles·min^−1·mg^−1
- VMAX of AKR1C3 relative to AKR1C4 (AKR1C3; higher than AKR1C4): 36 fold
- Km (AKR1C3; wildtype AKR1C3, 17β-DHE formation): 12.3 ± 1.1 µM
- CLINT (AKR1C3; wildtype AKR1C3, VMAX/KM): 0.0068 µL/min/mg
- VMAX (AKR1C3; wildtype AKR1C3, normalized to enzyme purity): 83.3 ± 15.4 picomoles·min^−1·mg^−1
- Km (AKR1C3 His5Gln; AKR1C3 His5Gln (rs12529), 17β-DHE formation): 17.9 ± 2.9 µM
- CLINT (AKR1C3 His5Gln; AKR1C3 His5Gln, VMAX/KM): 0.00021 µL/min/mg
- VMAX (AKR1C3 His5Gln; AKR1C3 His5Gln, normalized to enzyme purity): 3.8 ± 0.1 picomoles·min^−1·mg^−1
- Km (AKR1C3 Glu77Gly; AKR1C3 Glu77Gly (rs11551177), 17β-DHE formation): 13.9 ± 2.2 µM
- CLINT (AKR1C3 Glu77Gly; AKR1C3 Glu77Gly, VMAX/KM): 0.00014 µL/min/mg
- VMAX (AKR1C3 Glu77Gly; AKR1C3 Glu77Gly): 1.9 ± 0.2 picomoles·min^−1·mg^−1
- VMAX (AKR1C3 Glu77Gly; AKR1C3 Glu77Gly, listed as EXE): 1.9 ± 0.2 picomoles·min^−1·mg^−1
- Km (AKR1C3 Lys104Asn; AKR1C3 Lys104Asn (rs12387), 17β-DHE formation): 16.8 ± 1 µM
- CLINT (AKR1C3 Lys104Asn; AKR1C3 Lys104Asn, VMAX/KM): 0.00038 µL/min/mg
- VMAX (AKR1C3 Lys104Asn; AKR1C3 Lys104Asn, normalized to enzyme purity): 6.4 ± 0.3 picomoles·min^−1·mg^−1
- Km (AKR1C3 Pro180Ser; AKR1C3 Pro180Ser (rs34186955), 17β-DHE formation): 11.2 ± 3.1 µM
- CLINT (AKR1C3 Pro180Ser; AKR1C3 Pro180Ser, VMAX/KM): 0.00032 µL/min/mg
- VMAX (AKR1C3 Pro180Ser; AKR1C3 Pro180Ser, normalized to enzyme purity): 3.6 ± 0.6 picomoles·min^−1·mg^−1
- Km (AKR1C3 Arg258Cys; AKR1C3 Arg258Cys (rs62621365), 17β-DHE formation): 75.8 ± 19.9 µM
- CLINT (AKR1C3 Arg258Cys; AKR1C3 Arg258Cys, VMAX/KM): 3e-05 µL/min/mg
- VMAX (AKR1C3 Arg258Cys; AKR1C3 Arg258Cys, normalized to enzyme purity): 2.3 ± 0.1 picomoles·min^−1·mg^−1
- affinity for EXE of AKR1C3 Arg258Cys relative to wildtype (AKR1C3 Arg258Cys; lower affinity (KM) than wildtype AKR1C3): roughly 6 fold
- Km (AKR1C4 [3]; 17β-DHE formation): 9.7 ± 1.9 µM
- CLINT (AKR1C4 [3]; VMAX/KM): 0.00024 µL/min/mg
- VMAX (AKR1C4 [3]): 2.3 ± 0.6 picomoles·min^−1·mg^−1
- VMAX (AKR1C4 [3]; listed as EXE): 2.3 ± 0.6 picomoles·min^−1·mg^−1
- Km (AKR1C4 Leu311Val; AKR1C4 Leu311Val (rs17134592), 17β-DHE formation): 11.9 ± 2 µM
- CLINT (AKR1C4 Leu311Val; AKR1C4 Leu311Val, VMAX/KM): 0.00053 µL/min/mg
- VMAX (AKR1C4 Leu311Val; AKR1C4 Leu311Val, normalized to enzyme purity): 6.3 ± 0.8 picomoles·min^−1·mg^−1
- rate of EXE reduction by CBR1 relative to AKR1C2 (CBR1; VMAX, faster than AKR1C2): about 11 fold
- rate of 17β-DHE formation by CBR1 relative to recombinant AKR1C enzymes (CBR1; more rapid than recombinant AKR1C enzymes): 11 to 403 fold
- CLINT (CBR1; wildtype CBR1): 0.0035 µL/min/mg
- CLINT (CBR1; wildtype CBR1, listed as EXE): 0.0035 µL/min/mg
- VMAX (CBR1; wildtype CBR1, normalized to enzyme purity): 928 ± 244 picomoles·min^−1·mg^−1
- metabolites formed (AKR1C4 [4]): both stereoisomers of DHE
- metabolites formed (AKR1C1 [5]): only 17β-DHE formation
SMILES: C=C1C[C@@H]2[C@H](CC[C@]3(C)C(=O)CC[C@@H]23)[C@@]2(C)C=CC(=O)C=C12 [exemestane, 6-methylenandrosa-1,4-diene-3-17-dione]
- maximum rate of 17β-DHE formation (VMAX) ([1]; 5 µg pooled HLC, 90-min incubation, EXE 0.5–400 µM): 21 ± 4.8 pmol/min/mg
